Here are results for five compounds from ChEMBL document CHEMBL2390926, “Identification of novel FLT3 kinase inhibitors” (Eur J Med Chem, 2013).

Assay [1] concerns the target Insulin-like growth factor 1 receptor (Homo sapiens) (UniProt P08069). The assay can be described thus: Inhibition of IGF1R (unknown origin) transfected in mouse Ba/F3 cells at 1 uM after 24 hrs. The assay is classed as cell-based. The note with it: BaF3. Put shortly:
(§1)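 Kinase specificity panel: each Ba/F3 line transformed with one of 24 tyrosine kinases depends on that kinase to grow. Cells were given compound at 1 or 5 µM for 24 h, with DMSO as comparator. Percentage growth was read by ATP-lite luminescence and reported as mean ± SEM.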

The test system of another assay is EOL1. Description: Cytotoxicity against human EOL-1 cells after 72 hrs by plate reader analysis. The assay is classed as functional, cell-based. The note with it: EOL1, 72 h.
Assay [2] addresses Proto-oncogene tyrosine-protein kinase ROS (Homo sapiens) (UniProt P08922). The assay can be described thus: Inhibition of ROS1 (unknown origin) transfected in mouse Ba/F3 cells at 1 uM after 24 hrs. The assay is classed as cell-based. The note with it: BaF3.
Assay [3] deals with Fibroblast growth factor receptor 3 (Homo sapiens) (UniProt P22607). The assay can be described thus: Inhibition of FGFR3 (unknown origin) transfected in mouse Ba/F3 cells at 1 uM after 24 hrs. The assay is classed as cell-based. The note with it: BaF3. Put shortly: as §1
Another assay relates to BaF3. Description: Cytotoxicity against mouse BA/F3 cells transfected with FLT3-ITD-F691l at 1 uM after 24 hrs by plate reader analysis. The assay is classed as functional, cell-based.
Assay [4] addresses T1, Tyrosine-protein kinase Mer (Homo sapiens) (UniProt Q12866).
T1 sequence (whole entry): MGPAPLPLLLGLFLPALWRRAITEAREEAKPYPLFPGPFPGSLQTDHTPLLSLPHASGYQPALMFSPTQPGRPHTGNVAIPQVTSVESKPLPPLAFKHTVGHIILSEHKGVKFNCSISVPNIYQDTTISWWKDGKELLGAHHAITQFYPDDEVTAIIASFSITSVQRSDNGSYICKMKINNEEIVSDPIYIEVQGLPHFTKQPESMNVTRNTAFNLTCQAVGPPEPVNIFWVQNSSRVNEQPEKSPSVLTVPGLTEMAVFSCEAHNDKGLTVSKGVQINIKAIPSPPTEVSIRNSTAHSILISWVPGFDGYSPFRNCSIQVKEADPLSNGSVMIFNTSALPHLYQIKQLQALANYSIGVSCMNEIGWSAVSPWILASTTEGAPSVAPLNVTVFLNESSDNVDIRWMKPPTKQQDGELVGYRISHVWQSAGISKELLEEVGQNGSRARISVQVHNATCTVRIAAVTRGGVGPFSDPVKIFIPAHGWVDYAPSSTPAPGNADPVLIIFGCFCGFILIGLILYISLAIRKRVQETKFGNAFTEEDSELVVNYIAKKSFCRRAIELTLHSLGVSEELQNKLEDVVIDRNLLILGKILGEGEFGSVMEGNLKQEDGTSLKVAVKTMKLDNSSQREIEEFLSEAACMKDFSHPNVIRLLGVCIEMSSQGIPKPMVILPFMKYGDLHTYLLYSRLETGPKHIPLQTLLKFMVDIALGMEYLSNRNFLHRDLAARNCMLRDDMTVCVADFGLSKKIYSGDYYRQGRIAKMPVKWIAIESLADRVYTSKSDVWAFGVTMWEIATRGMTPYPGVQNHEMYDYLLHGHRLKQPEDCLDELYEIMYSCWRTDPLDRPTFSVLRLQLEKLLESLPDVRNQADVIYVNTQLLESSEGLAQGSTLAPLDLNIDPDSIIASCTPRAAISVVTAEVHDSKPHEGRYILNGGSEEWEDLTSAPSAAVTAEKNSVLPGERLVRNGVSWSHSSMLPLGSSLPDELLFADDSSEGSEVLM
The assay can be described thus: Inhibition of MERTK (unknown origin) transfected in mouse Ba/F3 cells at 5 uM after 24 hrs. The assay is classed as cell-based. The note with it: BaF3.

Assay [5] deals with NT-3 growth factor receptor (Homo sapiens) (UniProt Q16288). The assay can be described thus: Inhibition of NTRK3 (unknown origin) transfected in mouse Ba/F3 cells at 5 uM after 24 hrs. The assay is classed as cell-based. The note with it: BaF3.
The target in assay [6] is T2, Ephrin type-A receptor 8 (Homo sapiens) (UniProt P29322).
T2 sequence (whole entry): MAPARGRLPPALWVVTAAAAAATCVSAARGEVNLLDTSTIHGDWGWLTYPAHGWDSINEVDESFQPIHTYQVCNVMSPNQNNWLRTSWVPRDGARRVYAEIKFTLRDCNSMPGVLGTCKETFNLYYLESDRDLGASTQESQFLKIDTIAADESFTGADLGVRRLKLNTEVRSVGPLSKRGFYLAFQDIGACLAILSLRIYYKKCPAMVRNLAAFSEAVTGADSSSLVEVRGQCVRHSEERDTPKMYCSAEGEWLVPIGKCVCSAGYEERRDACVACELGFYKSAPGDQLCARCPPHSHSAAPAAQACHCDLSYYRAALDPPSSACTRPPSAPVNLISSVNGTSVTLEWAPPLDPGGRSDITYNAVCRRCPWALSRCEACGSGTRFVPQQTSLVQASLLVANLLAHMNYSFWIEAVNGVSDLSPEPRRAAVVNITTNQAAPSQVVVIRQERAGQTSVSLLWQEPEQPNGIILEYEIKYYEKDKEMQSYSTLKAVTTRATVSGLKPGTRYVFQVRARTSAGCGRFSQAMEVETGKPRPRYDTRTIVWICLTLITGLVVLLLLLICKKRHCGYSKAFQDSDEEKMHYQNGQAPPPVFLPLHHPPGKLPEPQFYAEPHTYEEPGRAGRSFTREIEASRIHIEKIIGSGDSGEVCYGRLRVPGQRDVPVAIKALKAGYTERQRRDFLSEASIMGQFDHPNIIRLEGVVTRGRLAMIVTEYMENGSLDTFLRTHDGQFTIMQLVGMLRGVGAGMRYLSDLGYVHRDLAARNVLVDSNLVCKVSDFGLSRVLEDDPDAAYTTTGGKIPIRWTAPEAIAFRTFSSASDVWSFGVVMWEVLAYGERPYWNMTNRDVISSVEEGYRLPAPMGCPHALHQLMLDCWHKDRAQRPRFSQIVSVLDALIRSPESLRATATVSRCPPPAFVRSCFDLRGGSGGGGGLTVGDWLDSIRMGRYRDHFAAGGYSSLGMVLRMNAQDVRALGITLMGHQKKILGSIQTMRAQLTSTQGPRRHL
Description: Inhibition of EPHA8 (unknown origin) transfected in mouse Ba/F3 cells at 5 uM after 24 hrs. The note with it: BaF3. The assay is classed as cell-based. Put shortly: as §1

Assay [7] has as its target Receptor tyrosine-protein kinase erbB-2 (Homo sapiens) (UniProt P04626). Description: Inhibition of ERBB2 (unknown origin) transfected in mouse Ba/F3 cells at 5 uM after 24 hrs. The note with it: BaF3. The assay is classed as cell-based. The method, boiled down:
as §1

The target in assay [8] is Tyrosine-protein kinase Fyn (Homo sapiens) (UniProt P06241). The assay can be described thus: Inhibition of FYN (unknown origin) transfected in mouse Ba/F3 cells at 5 uM after 24 hrs. The assay is classed as cell-based. Conditions: BaF3. The method, boiled down:
as §1

Assay [9] deals with Ephrin type-A receptor 5 (Homo sapiens) (UniProt P54756). The assay can be described thus: Inhibition of EPHA5 (unknown origin) transfected in mouse Ba/F3 cells at 5 uM after 24 hrs. The assay is classed as cell-based. Conditions: BaF3. The method, boiled down: as §1

Each structure is given as a SMILES string. The source made the active and inactive calls. The calls are words filed in the database; no cut-off is given here.

Proto-oncogene tyrosine-protein kinase ROS (Homo sapiens), sequence (P08922 whole entry): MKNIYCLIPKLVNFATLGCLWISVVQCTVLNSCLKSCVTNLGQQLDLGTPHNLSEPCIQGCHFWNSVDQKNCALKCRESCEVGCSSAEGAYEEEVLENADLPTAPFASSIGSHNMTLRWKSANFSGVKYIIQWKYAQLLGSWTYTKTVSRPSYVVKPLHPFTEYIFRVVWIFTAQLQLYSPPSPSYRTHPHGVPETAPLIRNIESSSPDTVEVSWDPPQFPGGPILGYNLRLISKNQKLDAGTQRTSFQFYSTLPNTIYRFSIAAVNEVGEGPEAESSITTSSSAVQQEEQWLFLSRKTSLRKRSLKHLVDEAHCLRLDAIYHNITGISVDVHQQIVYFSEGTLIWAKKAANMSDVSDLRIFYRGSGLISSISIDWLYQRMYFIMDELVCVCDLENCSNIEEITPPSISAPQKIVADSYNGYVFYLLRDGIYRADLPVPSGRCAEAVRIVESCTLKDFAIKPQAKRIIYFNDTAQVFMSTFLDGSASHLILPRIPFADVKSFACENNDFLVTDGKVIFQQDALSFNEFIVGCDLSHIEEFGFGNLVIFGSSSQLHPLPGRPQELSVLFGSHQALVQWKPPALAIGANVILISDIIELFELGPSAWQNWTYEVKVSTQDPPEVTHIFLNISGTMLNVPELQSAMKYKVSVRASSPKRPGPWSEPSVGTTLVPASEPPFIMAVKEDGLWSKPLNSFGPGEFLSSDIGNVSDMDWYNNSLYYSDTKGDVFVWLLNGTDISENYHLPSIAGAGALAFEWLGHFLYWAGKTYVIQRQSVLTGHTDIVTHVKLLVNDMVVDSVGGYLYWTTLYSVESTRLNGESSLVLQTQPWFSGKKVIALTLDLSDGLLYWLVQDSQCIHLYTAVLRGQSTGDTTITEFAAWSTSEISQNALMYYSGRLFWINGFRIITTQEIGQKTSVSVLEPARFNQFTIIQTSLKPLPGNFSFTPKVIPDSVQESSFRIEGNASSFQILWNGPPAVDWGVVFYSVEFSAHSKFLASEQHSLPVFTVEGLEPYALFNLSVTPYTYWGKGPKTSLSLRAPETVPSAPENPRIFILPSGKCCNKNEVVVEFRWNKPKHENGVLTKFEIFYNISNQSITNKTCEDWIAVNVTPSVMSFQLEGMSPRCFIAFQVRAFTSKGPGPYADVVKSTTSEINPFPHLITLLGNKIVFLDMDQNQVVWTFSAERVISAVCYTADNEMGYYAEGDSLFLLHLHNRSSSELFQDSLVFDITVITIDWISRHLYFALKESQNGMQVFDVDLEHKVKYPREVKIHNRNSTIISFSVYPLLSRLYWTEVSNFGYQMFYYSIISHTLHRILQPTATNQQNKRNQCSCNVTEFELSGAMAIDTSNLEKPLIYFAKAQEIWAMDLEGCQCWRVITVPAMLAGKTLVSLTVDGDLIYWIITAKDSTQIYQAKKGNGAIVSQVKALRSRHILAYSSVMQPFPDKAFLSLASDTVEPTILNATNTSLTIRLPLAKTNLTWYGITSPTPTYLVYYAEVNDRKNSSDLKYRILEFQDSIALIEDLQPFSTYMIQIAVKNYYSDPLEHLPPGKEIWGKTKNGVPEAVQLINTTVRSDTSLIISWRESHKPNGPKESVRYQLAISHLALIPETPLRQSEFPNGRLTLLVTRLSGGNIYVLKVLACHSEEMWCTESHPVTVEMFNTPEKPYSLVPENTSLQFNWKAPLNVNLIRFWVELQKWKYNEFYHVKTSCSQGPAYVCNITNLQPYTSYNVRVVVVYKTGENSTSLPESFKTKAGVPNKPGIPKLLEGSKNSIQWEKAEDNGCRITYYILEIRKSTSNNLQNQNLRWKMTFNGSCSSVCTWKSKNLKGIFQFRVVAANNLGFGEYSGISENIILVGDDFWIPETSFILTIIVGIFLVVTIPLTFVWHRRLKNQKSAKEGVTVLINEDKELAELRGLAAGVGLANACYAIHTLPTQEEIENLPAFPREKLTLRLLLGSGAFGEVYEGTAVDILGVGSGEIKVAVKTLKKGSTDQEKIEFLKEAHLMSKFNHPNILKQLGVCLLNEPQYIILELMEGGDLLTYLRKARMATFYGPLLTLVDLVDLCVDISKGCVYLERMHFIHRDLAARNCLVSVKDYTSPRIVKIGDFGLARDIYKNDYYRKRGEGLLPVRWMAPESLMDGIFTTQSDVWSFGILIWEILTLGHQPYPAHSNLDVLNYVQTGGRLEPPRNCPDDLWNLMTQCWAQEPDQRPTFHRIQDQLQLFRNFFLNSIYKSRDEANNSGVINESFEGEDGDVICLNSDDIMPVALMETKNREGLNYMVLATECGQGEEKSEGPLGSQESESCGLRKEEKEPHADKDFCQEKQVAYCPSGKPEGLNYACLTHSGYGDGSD
Fibroblast growth factor receptor 3 (Homo sapiens), sequence (P22607 23-806 limits assumed): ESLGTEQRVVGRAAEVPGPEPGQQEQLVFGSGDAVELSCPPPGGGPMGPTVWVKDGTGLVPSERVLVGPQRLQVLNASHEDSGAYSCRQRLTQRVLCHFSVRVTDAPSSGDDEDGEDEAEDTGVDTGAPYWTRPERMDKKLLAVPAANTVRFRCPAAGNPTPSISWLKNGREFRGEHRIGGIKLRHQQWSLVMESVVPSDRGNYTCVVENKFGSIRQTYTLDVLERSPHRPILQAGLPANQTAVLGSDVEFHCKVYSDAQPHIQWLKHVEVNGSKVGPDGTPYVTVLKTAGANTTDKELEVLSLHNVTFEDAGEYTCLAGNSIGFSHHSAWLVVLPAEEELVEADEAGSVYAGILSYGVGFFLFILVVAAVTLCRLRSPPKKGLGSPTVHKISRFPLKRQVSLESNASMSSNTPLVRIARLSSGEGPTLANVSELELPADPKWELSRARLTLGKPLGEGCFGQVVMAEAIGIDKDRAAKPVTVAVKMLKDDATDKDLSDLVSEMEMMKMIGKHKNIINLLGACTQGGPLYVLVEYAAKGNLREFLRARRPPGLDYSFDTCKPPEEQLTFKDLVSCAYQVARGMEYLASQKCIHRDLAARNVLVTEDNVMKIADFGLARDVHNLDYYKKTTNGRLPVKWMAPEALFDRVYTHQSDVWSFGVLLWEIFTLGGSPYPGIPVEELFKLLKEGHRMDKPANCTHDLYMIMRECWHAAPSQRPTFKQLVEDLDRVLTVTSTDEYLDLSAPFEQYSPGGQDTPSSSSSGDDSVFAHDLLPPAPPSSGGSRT
Insulin-like growth factor 1 receptor (Homo sapiens), sequence (P08069 31-736 limits assumed): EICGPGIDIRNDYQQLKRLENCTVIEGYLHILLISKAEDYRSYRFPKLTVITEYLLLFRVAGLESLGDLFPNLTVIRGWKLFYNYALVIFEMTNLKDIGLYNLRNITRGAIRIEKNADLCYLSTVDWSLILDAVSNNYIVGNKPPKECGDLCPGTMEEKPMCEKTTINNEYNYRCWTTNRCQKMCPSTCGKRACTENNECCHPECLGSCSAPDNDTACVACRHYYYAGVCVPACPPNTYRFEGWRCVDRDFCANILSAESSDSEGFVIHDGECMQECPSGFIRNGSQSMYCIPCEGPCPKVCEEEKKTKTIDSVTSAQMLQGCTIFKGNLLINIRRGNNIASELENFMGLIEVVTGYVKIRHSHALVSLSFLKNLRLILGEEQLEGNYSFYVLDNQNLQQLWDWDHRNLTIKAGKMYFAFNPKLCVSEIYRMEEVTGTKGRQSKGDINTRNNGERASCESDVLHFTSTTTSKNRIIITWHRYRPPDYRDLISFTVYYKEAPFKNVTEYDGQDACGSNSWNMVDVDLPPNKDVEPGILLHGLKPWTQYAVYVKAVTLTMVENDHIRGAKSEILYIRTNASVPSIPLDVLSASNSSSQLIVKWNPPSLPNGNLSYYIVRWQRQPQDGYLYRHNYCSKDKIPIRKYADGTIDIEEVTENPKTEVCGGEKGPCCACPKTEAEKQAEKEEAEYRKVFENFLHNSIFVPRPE
Insulin-like growth factor 1 receptor (Homo sapiens), sequence (P08069 741-1367 limits assumed): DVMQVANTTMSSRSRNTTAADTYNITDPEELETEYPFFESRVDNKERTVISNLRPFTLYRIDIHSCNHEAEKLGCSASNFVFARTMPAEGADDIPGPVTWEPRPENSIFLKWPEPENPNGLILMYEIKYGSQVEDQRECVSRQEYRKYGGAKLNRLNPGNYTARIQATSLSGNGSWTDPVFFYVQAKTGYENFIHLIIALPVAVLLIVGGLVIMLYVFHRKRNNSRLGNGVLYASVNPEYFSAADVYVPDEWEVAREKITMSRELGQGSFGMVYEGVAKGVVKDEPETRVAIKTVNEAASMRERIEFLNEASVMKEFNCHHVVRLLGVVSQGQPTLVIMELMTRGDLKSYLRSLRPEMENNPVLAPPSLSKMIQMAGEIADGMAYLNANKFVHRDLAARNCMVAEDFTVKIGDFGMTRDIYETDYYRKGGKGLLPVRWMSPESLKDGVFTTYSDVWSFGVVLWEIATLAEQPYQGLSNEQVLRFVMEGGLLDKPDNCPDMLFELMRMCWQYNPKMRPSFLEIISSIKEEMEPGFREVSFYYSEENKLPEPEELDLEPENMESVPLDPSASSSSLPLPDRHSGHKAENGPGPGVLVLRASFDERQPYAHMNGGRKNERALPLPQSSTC
Tyrosine-protein kinase Fyn (Homo sapiens), sequence (P06241 2-537 limits assumed): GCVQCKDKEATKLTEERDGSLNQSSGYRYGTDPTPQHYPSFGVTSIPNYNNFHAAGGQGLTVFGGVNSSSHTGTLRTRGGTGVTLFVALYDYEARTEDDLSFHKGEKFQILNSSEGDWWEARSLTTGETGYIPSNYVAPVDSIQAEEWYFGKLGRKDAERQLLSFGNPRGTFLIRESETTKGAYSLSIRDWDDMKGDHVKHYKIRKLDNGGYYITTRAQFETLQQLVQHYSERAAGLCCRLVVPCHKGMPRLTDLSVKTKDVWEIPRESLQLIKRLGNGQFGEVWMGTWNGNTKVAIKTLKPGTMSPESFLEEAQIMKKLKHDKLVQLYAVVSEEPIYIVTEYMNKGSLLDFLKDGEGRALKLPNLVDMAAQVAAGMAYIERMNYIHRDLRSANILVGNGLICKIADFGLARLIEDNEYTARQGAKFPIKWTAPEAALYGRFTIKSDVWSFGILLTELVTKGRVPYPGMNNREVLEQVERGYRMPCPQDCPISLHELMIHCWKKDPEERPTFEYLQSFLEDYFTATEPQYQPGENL

As for `Cc1cccc(C(=O)Nc2cc(-c3ccc(F)cc3)n[nH]2)c1`, the inhibition entry in assay [1], in assay [2] and in assay [3] was “inactive” in each case. This compound gave an EC50 in the assay with EOL1 of 202 nM.
Turning to `COc1ccc(C(=O)Nc2cc(-c3ccccc3)[nH]n2)cc1`, the inhibition result in [1], in [2] and in [3] was “inactive” in each case. This compound registered an EC50 in the assay on EOL1 of 66 nM. The outcome with BaF3 was Active.
Turning to `Cc1ccc(-c2cc(NC(=O)c3ccc(F)cc3)[nH]n2)cc1`, the inhibition result in assay [1], in assay [2] and in assay [3] was “inactive” in each case. The compound also came in with an EC50 in the assay with EOL1 of 502 nM.
With `Fc1ccc(-c2n[nH]cc2-c2ccncc2)cc1Cl`, the inhibition result in assay [4], in assay [5], in assay [7] and in [8] was “inactive” each time. For the same compound, the inhibition entry in assay [6] and in assay [9] was “Active” in each case. In the assay with EOL1, this compound returned an EC50 of 382 nM.
`Cc1ccc(-n2cnc3cc(Nc4nnc(C)c5ccccc45)ccc32)cc1`: the inhibition entry in assay [4], in [5], in [6], in assay [7], in assay [8] and in assay [9] was “inactive” in each case. For the same compound, the EC50 with EOL1 stood at 889 nM. Besides, in the assay with BaF3, the result was Active.
